Source: PubChem
Sampled rows, rich in hits. Any-hit rate of the full collection: about 2%.
STAT1 blocker = STAT1 signaling inhibitors, primary screen, cell-based, HTS, luciferase reporter | NIH 3T3 STAT1-luciferase reporter, IFN-gamma, luminescence | inhibition, % at 5.5 µM | 200,000 tested, 0.35% active;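 active means inhibition above a set limit, the mean inhibition across all tested compounds plus 3 SD, cut at about 34% in these data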
STAT3 inh = IL-6 driven STAT3 reporter inhibitors, primary screen, U3A cells, luciferase, luminescence, MLSCN library; IL-6 STAT3-luciferase reporter; host cell line lacks STAT1; inhibition, % at 5.5 µM; 190,000 tested, 0.89% active; AID 862, 2007;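 active means inhibition above the mean inhibition across all screened compounds plus 3 SD, cut at about 44% in these data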
STAT3 act-1 = IL-6 driven STAT3 reporter potentiators, primary screen, U3A cells, luciferase, luminescence, MLSCN library. IL-6 STAT3-luciferase reporter; 100% = signal with IL-6 EC80 alone. activation (% of control), % at 5.6 µM. 190,000 tested, 0.91% active;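 active means activation above the screen-wide mean of compound activation plus 3 SD, cut at about 130% in these data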
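Material: human STAT1-deficient U3A cells with stable STAT3-luciferase reporter / Probe or stimulus: IL-6 stimulus at 33 ng/mL final / Schedule: 1 h compound pre-exposure, 6 h IL-6 stimulation, 37 °C / Technique: luminescence / Read-out basis: percent of IL-6-only median luminescence / Control set: IL-6-only high control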
HSP90 inh = HSP90 inhibitors, primary screen, cell lysate, luminescence; Heat shock protein HSP 90 (rabbit reticulocyte lysate; luciferase refolding); inhibition, % at 5.6 µM; AID 1789, 2009; Rabbit reticulocyte lysate, luciferase refolding luminescence, 3 h; 290,000 tested, 0.91% active;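 active means inhibition above the screen-wide mean plus 3 SD, computed separately per campaign, cut at about 16% in these data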;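 further: inhibitors lower the luminescence because luciferase stays unfolded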
STAT3 act-2 = STAT3 reporter potentiators, retest of hits, confirmation, U3A cells, luciferase, luminescence | potentiation (% of control), % at 5.7 µM | shares compounds with STAT3 act-1 | 1,200 tested, 64% active | IL-6 potentiation; U3A cells lack STAT1; 100 means same as IL-6 alone | AID 1267, 2008;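 active means percent activation of the STAT3 luciferase reporter above a set limit taken from the earlier primary screen, cut at about 130% in these data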
NFkB act 2 = NF-kB reporter activators in human cells, counter-screen for STAT3 activator project | shares compounds with STAT3 act-1 | NF-kappaB reporter activation | activation (% of control), % at 5.7 µM | 1,200 tested, 11% active; in the data active means activation above about 120%;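 further: reporter induced by TNF-alpha stimulation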
STAT1 act = STAT1 reporter activators, IFN-gamma induced, counter-screen for STAT3 activator project, cell-based, NIH 3T3, luciferase luminescence; shares compounds with STAT3 act-1; NIH 3T3 STAT1-luciferase reporter; activation (% of control), % at 5.7 µM; 1,200 tested, 13% active;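 active means activation above the solvent-only control well mean plus 3 SD, set per screening run, cut at about 120% in these data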
A number is an active result; - = inactive; . = no result given.

SMILES | STAT1 blocker | STAT3 inh | STAT3 act-1 | HSP90 inh | STAT3 act-2 | NFkB act 2 | STAT1 act
Cn1c(C(=O)c2ccccc2[N+](=O)[O-])nc2ccccc21 | - | - | 145 | - | 142 | - | -
COc1cccc(-c2cc(C(F)(F)F)c3c(N)c(C#N)sc3n2)c1 | - | - | 153 | - | 134 | - | -
CC(C)CC1c2[nH]c3ccccc3c2CCN1C(=O)CCC(=O)N(C)C (configuration not stated) | - | - | 144 | - | 150 | - | -
CCCCC(=O)Nc1cnc(NC(=O)c2cccs2)cc1C | . | . | . | - | . | . | .
COc1ccc2[nH]c(C(=O)N/N=C/c3ccc(O)cc3O)cc2c1 | . | . | . | - | . | . | .
COc1ccc(Br)cc1C(=O)Nc1cccc(C)c1 | - | - | 157 | - | 139 | - | -
O=C(CSc1nnc2c3ccccc3c3ccccc3c2n1)Nc1ccccc1 | - | - | 158 | - | 162 | - | -
CC(=O)c1sc2nc(-c3cccs3)cc(C(F)(F)F)c2c1N | - | - | 162 | - | 146 | - | -
CCOC(=O)c1c(C)[nH]c(C)c1S(=O)(=O)NCc1ccccc1C | . | . | . | - | . | . | .
COc1ccc(-n2c(SCC(=O)NCC3CCCO3)nc3n[nH]c(C)c3c2=N)cc1 (configuration not stated) | - | - | - | - | . | . | .
CCCCCc1ccc(-c2ccc(/C=C/C(N)=O)cc2)nc1 | - | - | - | - | . | . | .
Cc1cc2c(cc1C)CSC(c1ccc3ccccc3c1O)SC2 | - | - | 152.1 | - | - | - | -
O=C(NCc1ccccc1)C12CC3CC(CC(C3)C1)C2 | - | - | - | - | . | . | .
COc1ccc(C(=O)Nc2sc3c(c2C#N)CCN(C(C)=O)C3)cc1 | - | - | - | - | . | . | .
N/C(=N\OC(=O)/C=C/c1ccccc1)c1ccncc1 | - | - | - | - | . | . | .
O=C(NC(=S)Nc1nc(-c2ccccc2)cs1)c1ccco1 | - | - | 139 | - | 140 | - | -
CCn1c(/C=C2\C(=O)N(C)c3ccccc32)nc2ccccc2c1=O | - | - | 137.1 | - | - | - | -
CNc1nc(SCC(=O)Nc2ccc(Cl)c(Cl)c2)nc(N2CCOCC2)n1 | . | . | . | - | . | . | .
O=C(Nc1ccc(NS(=O)(=O)c2ccccc2)cc1)c1ccc(Cl)cc1 | . | . | . | - | . | . | .
Cc1nn(-c2ccccc2)c2c1C(c1ccncc1)C(C#N)=C(N)O2 (configuration not stated) | - | - | - | - | . | . | .
COc1cc(C(=O)Nc2nc3ccccc3[nH]2)ccc1OC(F)F | . | . | . | - | . | . | .
COc1cc(/C=N/Nc2cccc3cccnc23)cc(OC)c1O | - | - | - | - | . | . | .
Cc1cc2c(cc1C)CSC(c1c(O)ccc3ccccc13)SC2 | - | - | - | - | . | . | .
CCOc1ccccc1NC(=O)N1CCC(NC(=O)C2CCCCC2)CC1 | . | . | . | - | . | . | .
C[C@H](NC(=O)[C@H]1N2C(=O)c3ccccc3C2SC1(C)C)C(=O)NCC1CCCO1 (some centres not stated) | . | . | . | - | . | . | .
SMILES | STAT1 blocker | STAT3 inh | STAT3 act-1 | HSP90 inh | STAT3 act-2 | NFkB act 2 | STAT1 act
Oc1ccc(N2CCN(Cc3c(-c4ccccc4)nc4ccccn34)CC2)cc1 | . | . | . | - | . | . | .
Cc1cc(NC(=O)CCl)n(-c2nc3ccccc3s2)n1 | - | - | 151 | - | 146 | - | -
O=S(=O)(c1ccc(Br)cc1)N1CCN(c2cc(-c3ccccc3)nc3ncnn23)CC1 | - | - | 145.8 | - | - | - | -
CC1CCN(c2ccc(/C=N/n3nnnc3N)cc2[N+](=O)[O-])CC1 | - | - | - | - | . | . | .
Cc1[nH]c2ccccc2c1CN1CCc2ccccc2C1 | - | - | 158 | - | - | - | -
O=c1[nH]c(CN2CCc3ccccc3C2)nc2ccccc12 | - | - | - | - | . | . | .
O=C(N/N=C/c1ccc(-c2cccc([N+](=O)[O-])c2)o1)c1cccs1 | - | - | 137.3 | - | - | - | -
CC(C)CC(=O)NC(=S)Nc1nc(-c2ccc(Cl)cc2)cs1 | - | - | - | - | . | . | .
CCOC(=O)Cc1cc(=O)[nH]c(/N=C(\N)Nc2ccc(C)cc2C)n1 | - | - | 136 | - | - | - | -
S=C(Nc1ccc(Br)cc1)N1CCN(c2ccccn2)CC1 | . | . | . | - | . | . | .
CCCCn1c(N)c(N(CCC(C)C)C(=O)COC(=O)c2ccccc2)c(=O)[nH]c1=O | - | - | 143.2 | - | 147.9 | - | -
Cc1sc(NC(=O)c2ccco2)c(C(c2cccnc2)N2CCN(CCO)CC2)c1C (configuration not stated) | - | - | - | - | . | . | .
O=c1cc(-c2ccccc2)[nH]n1-c1nc2ccccc2s1 | - | - | 138 | - | - | 126 | -
CC(C)c1ccc(C2C3=C(COC3=O)Nc3cc4c(cc32)OCO4)cc1 (configuration not stated) | - | - | 151 | - | - | 138 | -
COc1cccc(OC)c1C(=O)Nc1ccc2c(c1)Cc1ccccc1-2 | - | - | - | - | . | . | .
COc1ccc(-c2coc3cc(O)cc(O)c3c2=O)cc1 | - | - | - | - | . | . | .
Oc1cccc(C2c3[nH]c4ccccc4c3CCN2Cc2ccoc2)c1 (configuration not stated) | - | - | 138 | - | 137 | - | -
O=C(O)CCCCCN1C(=O)C(O)=C(C(=O)/C=C/c2ccccc2)C1c1ccccc1[N+](=O)[O-] (configuration not stated) | - | - | 140 | - | 145 | - | -
O=C(O)c1ccc(CNC(=O)c2ccc(C(F)(F)F)cc2)cc1 | - | - | 148.9 | - | 168.3 | - | -
COc1ccc(N2C(=O)CSC2c2ccccc2F)c(OC)c1 (configuration not stated) | . | . | . | - | . | . | .
Cc1c(CN2CCc3c([nH]c4ccccc34)C2CC(C)C)cnn1C (configuration not stated) | - | - | 139 | - | 143 | - | -
FC(F)(F)c1ccc(C2Nc3cccc4cccc(c34)N2)cc1 | - | - | 142 | - | 160 | - | -
Cc1cc(C)c(C#N)c(SCc2nc3ccccc3[nH]2)n1 | - | - | 185 | - | 165 | - | -
Cc1cc(-c2sccc2Br)nc(-n2cccc2)n1 | - | - | 139.3 | - | 149.7 | - | -
Cc1cc(NS(=O)(=O)c2c(C)c(C)cc(C)c2C)no1 | . | . | . | - | . | . | .
Cc1cc2ccccn2c1C(=O)Nc1ccc(Cl)cc1 | - | - | 156 | - | 166 | - | -
CCCn1c2ccccc2c2cnn(CC(=O)N3CCN(C4CCCCC4)CC3)c(=O)c21 | . | . | . | - | . | . | .
CCOC(=O)c1[nH]c2ccccc2c1NC(=O)c1ccc(S(=O)(=O)N(C)C)cc1 | - | - | - | - | . | . | .
Cc1ccc(C2=CC(c3cccs3)n3nnnc3N2)cc1 (configuration not stated) | - | - | 147 | - | - | - | -
